The array DNA melting data of Ke et al. (doi:10.1101/2024.01.08.574731)

What was measured:
[1] = melting temperature; fluorescence melt of hairpins on a sequencing array, two-state fit, raised by 9.35 °C to match UV melts; settings: sodium 0.088 M
How it was run: (§1)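 In 50 mM Na-HEPES pH 8.0 containing 25 mM NaCl, hairpins from the library on a sequenced MiSeq flow cell were imaged for Cy3 fluorescence at 2.5 °C steps up to 60 °C, with Cy3 and quencher oligos annealed. After normalisation to pre-quench Cy3 and to control constructs, two-state fits with bootstrapping gave melting temperature and folding enthalpy. Four replicates were combined by inverse-variance weighting, and fitted temperatures were shifted up by 9.35 °C to match UV melts.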

[2] = folding enthalpy; higher = less favourable; fluorescence melt of hairpins on a sequencing array, two-state fit; settings: sodium 0.088 M
How it was run: as §1

Row | Sequence | Tm [1] | folding enthalpy [2]
1 | GGATATCGAAAGATTTCC (((.(((....))).))) | 41.5 °C | -30.9 kcal/mol
2 | GGATCACGAAAGTGGTCC (((.(((....))).))) | 60.4 °C | -33.7 kcal/mol
3 | GGATCCACGAAAGTGTCC (((..(((....)))))) | 28.4 °C | -12.4 kcal/mol
4 | GGATCCGAAAGGAACTCC ((((((....)))..))) | 34.7 °C | -13.3 kcal/mol
5 | GGATCCGAAAGGAAGTCC ((((((....)))..))) | 29.5 °C | -10.1 kcal/mol
6 | GGATCCGAAAGGAGGTCC ((((((....)))..))) | 32.9 °C | -14.9 kcal/mol
7 | GGATCCGAAAGGATATCC ((((((....)))..))) | 40.7 °C | -15.2 kcal/mol
8 | GGATCCGGAAACGGGTCC (((.(((....))).))) | 59.4 °C | -43.7 kcal/mol
9 | GGATCCGGAAACGGGTTC (.(.(((....))).).) | 38 °C | -16.8 kcal/mol
10 | GGATCCTCGAAAGAGTCC (((..(((....)))))) | 23.6 °C | -12.3 kcal/mol
11 | GGATCGCGAAAGCGCTCC (((.(((....))).))) | 54.2 °C | -25.3 kcal/mol
12 | GGATCGGGAAACCAATCC ((((.((....)).)))) | 38.2 °C | -29.6 kcal/mol
13 | GGATCTACGAAAGTATCC (((..(((....)))))) | 32.9 °C | -11.3 kcal/mol
14 | GGATCTTCGAAAGAATCC (((..(((....)))))) | 25.8 °C | -10.7 kcal/mol
15 | GGATGAGCGAAAGCTTCC (((..(((....)))))) | 39.4 °C | -11.4 kcal/mol
16 | GGATGAGGAAACTCGTCC (((.(((....))).))) | 50.8 °C | -38.4 kcal/mol
17 | GGATGCGAAAGCAAATCC ((((((....)))..))) | 47.1 °C | -21 kcal/mol
18 | GGATGCGAAAGCAGATCC ((((((....)))..))) | 45.6 °C | -16.1 kcal/mol
19 | GGATGCGAAAGCAGTTCC ((((((....)))..))) | 36 °C | -14.3 kcal/mol
20 | GGATGCGGAAACACATCC (((((.(....).))))) | 47.9 °C | -44.2 kcal/mol
21 | GGATGCGGAAACGCATTC (.(((((....))))).) | 54.5 °C | -19.2 kcal/mol
22 | GGATGCGGAAACGCGTCC (((.(((....))).))) | 61.8 °C | -47.5 kcal/mol
23 | GGATGCTCGAAAGAGTCC (((..(((....)))))) | 29.1 °C | -12.1 kcal/mol

Row | Sequence | Tm [1] | folding enthalpy [2]
24 | GGATGGGGAAACCCATCC (((((((....))))))) | 66.4 °C | -46.7 kcal/mol
25 | GGATGGGGAAACCTGTCC (((..((....))..))) | 41 °C | -29.3 kcal/mol
26 | GGATGGGGAAACTCATCC (((((.(....).))))) | 49.2 °C | -41 kcal/mol
27 | GGATGGTCGAAAGACTCC (((..(((....)))))) | 32.9 °C | -14.2 kcal/mol
28 | GGATGTCCGAAAGGATCC (((..(((....)))))) | 32.2 °C | -14.3 kcal/mol
29 | GGATGTCGAAAGACGTCC (((.(((....))).))) | 61 °C | -38.8 kcal/mol
30 | GGATGTGGAAACACATCC (((((((....))))))) | 64.5 °C | -42.6 kcal/mol
31 | GGATGTGGAAACACGTCC (((.(((....))).))) | 53 °C | -55.2 kcal/mol
32 | GGATGTGGAAACGCATTC (.(((.(....).))).) | 33.9 °C | -22.9 kcal/mol
33 | GGATTACGAAAGTATTCC (((.(((....))).))) | 44 °C | -32.6 kcal/mol
34 | GGATTAGCGAAAGCTTCC (((..(((....)))))) | 32.7 °C | -11.1 kcal/mol
35 | GGATTAGGAAACTAGTCC (((.(((....))).))) | 37.2 °C | -25.2 kcal/mol
36 | GGATTCGAAAGAAATCC ((((((....))).))) | 44 °C | -24.1 kcal/mol
37 | GGATTCGAAAGAACTCC ((((((....))).))) | 36 °C | -22 kcal/mol
38 | GGATTCGAAAGAACTTCC ((((((....)))..))) | 28.4 °C | -8.73 kcal/mol
39 | GGATTCGAAAGAAGTCC ((((((....))).))) | 36.7 °C | -17.2 kcal/mol
40 | GGATTGACGAAAGTCTCC (((..(((....)))))) | 28.4 °C | -13.7 kcal/mol
41 | GGATTGCGAAAGCATTCC (((.(((....))).))) | 52.8 °C | -36.2 kcal/mol
42 | GGATTGGGAAACCAGTCC (((.(((....))).))) | 46.9 °C | -31.1 kcal/mol
43 | GGATTGTCGAAAGACTCC (((..(((....)))))) | 30.9 °C | -16 kcal/mol
44 | GGATTTGGAAACAGATCC ((((.((....)).)))) | 41.5 °C | -30.7 kcal/mol
45 | GGATTTGGAAACGAATCC (((((.(....).))))) | 46.1 °C | -34.9 kcal/mol
